{
  "source": "ChEMBL document CHEMBL4219220",
  "about": "“Novel compounds that target lipoprotein lipase and mediate growth arrest in acute lymphoblastic leukemia” (Bioorg Med Chem Lett, 2018)",
  "key": {"SUP-B15 [1]": {"tested_on": "SUP-B15", "experiment": "Antiproliferative activity in human SUP-B15 cells assessed as inhibition of cell proliferation at 50 uM incubated for 72 hrs by CCK8 assay", "type": "functional, cell-based", "method_in_brief": "(§1)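 REH (Ph-negative, peripheral blood derived) and SupB15 (Ph-positive, bone marrow derived) B-ALL cells seeded at 50,000 cells/well in 96-well plates. Single test concentration of 50 μM (final) for 72 h, with untreated cells as controls. Proliferation read by CCK-8 (reagent 2 h at 37° C, absorbance 450 nm). Mean ± SEM, N = 3.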"}, "REH [2]": {"tested_on": "REH", "experiment": "Antiproliferative activity in human REH cells assessed as inhibition of cell proliferation at 50 uM incubated for 72 hrs by CCK8 assay", "type": "functional", "method_in_brief": "as §1"}, "Albumin": {"molecular_target": "Albumin (Homo sapiens, UniProt P02768)", "sequence (P02768 whole entry)": "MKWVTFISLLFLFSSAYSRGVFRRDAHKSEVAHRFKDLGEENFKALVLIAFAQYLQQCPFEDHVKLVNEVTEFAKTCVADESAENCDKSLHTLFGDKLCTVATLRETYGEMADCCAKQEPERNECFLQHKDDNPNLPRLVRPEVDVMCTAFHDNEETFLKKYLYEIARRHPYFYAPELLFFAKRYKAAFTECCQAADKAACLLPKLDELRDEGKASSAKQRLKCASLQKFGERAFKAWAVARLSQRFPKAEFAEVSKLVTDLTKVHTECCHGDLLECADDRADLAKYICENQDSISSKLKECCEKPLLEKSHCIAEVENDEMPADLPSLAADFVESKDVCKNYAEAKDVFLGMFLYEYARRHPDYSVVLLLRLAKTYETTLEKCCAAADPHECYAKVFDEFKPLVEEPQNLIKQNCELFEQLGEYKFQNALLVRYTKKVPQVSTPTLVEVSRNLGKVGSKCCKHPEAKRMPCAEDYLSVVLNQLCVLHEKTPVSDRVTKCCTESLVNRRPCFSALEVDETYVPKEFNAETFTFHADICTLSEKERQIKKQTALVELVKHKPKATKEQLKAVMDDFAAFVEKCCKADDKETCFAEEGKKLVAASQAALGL", "experiment": "Binding affinity to serum albumin (unknown origin) at 1 to 100 uM", "type": "ADME", "conditions": "read-out: PB"}, "SUP-B15 [3]": {"tested_on": "SUP-B15", "experiment": "Antiproliferative activity in human SUP-B15 cells assessed as inhibition of cell proliferation incubated for 72 hrs by CCK8 assay", "type": "functional, cell-based", "conditions": "SUP-B15, 72 h", "method_in_brief": "(§2)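 Dose-response in REH and SupB15 cells. Proliferation read by CCK-8 after 72 h of compound exposure (reagent 2 h at 37° C, absorbance 450 nm). IC50 taken from the dose-response curve.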"}, "REH [4]": {"tested_on": "REH", "experiment": "Induction of cell death in human REH cells co-cultured with bone marrow stromal cells assessed as reduction in live cell population of suspended floater cells at 20 to 40 uM", "type": "functional, cell-based", "method_in_brief": "(§3)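 REH leukemic cells in co-culture with bone marrow stromal cells. Two fractions were scored: suspended floaters (FL), and phase dim (PD) cells lying beneath the stromal layer. Read-outs were live cell population and cell death.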"}, "REH [5]": {"tested_on": "REH", "experiment": "Antiproliferative activity in human REH cells assessed as inhibition of cell proliferation incubated for 72 hrs by CCK8 assay", "type": "functional, cell-based", "method_in_brief": "as §2"}, "REH [6]": {"tested_on": "REH", "experiment": "Induction of cell death in human REH cells co-cultured with bone marrow stromal cells assessed as reduction in live cell population of phase dim cells buried underneath bone marrow stromal layer at 20 to 40 uM", "type": "functional, cell-based", "method_in_brief": "as §3"}, "REH [7]": {"tested_on": "REH", "experiment": "Induction of cell death in human REH cells co-cultured with bone marrow stromal cells assessed as increase in cell death of phase dim cells buried underneath bone marrow stromal layer at 20 to 40 uM", "type": "functional, cell-based", "method_in_brief": "as §3"}, "REH [8]": {"tested_on": "REH", "experiment": "Induction of cell death in human REH cells co-cultured with bone marrow stromal cells assessed as increase in cell death of suspended floater cells at 20 to 40 uM", "type": "functional, cell-based", "method_in_brief": "as §3"}},
  "note": "Calls of active or inactive are those of the source. No cut-off for these calls is given here.",
  "data": [
    {"smiles": "Cc1cccc(=O)n1CCCNC(=O)C1C(c2ccc(F)cc2)C1(C)C", "note": "(configuration not stated)", "values": [
      {"measurement": "inhibition", "setting": "SUP-B15 [1]", "value": "inactive"},
      {"measurement": "inhibition", "setting": "REH [2]", "value": "Active"}
    ]},
    {"smiles": "CC1(C)C(C(=O)N2CCN(c3cnccn3)CC2)C1c1ccc(F)cc1", "note": "(configuration not stated)", "values": [
      {"measurement": "inhibition", "setting": "SUP-B15 [1]", "value": "inactive"},
      {"measurement": "inhibition", "setting": "REH [2]", "value": "Active"}
    ]},
    {"smiles": "Cc1cccnc1CN1CCN(C(=O)C2C(c3ccc(F)cc3)C2(C)C)CC1", "note": "(configuration not stated)", "values": [
      {"measurement": "inhibition", "setting": "SUP-B15 [1]", "value": "inactive"},
      {"measurement": "inhibition", "setting": "REH [2]", "value": "Active"}
    ]},
    {"smiles": "CC1(C)C(C(=O)NCc2noc(-c3ccco3)n2)C1c1ccc(F)cc1", "note": "(configuration not stated)", "values": [
      {"measurement": "inhibition", "setting": "SUP-B15 [1]", "value": "inactive"},
      {"measurement": "inhibition", "setting": "REH [2]", "value": "Active"}
    ]},
    {"smiles": "CSc1ncc(CNC(=O)C2C(c3ccc(F)cc3)C2(C)C)n1C", "note": "(configuration not stated)", "values": [
      {"measurement": "inhibition", "setting": "SUP-B15 [1]", "value": "inactive"},
      {"measurement": "inhibition", "setting": "REH [2]", "value": "Active"}
    ]},
    {"smiles": "Cc1nccn1-c1ccccc1CNC(=O)C1C(c2ccc(F)cc2)C1(C)C", "note": "(configuration not stated)", "values": [
      {"measurement": "inhibition", "setting": "SUP-B15 [1]", "value": "inactive"},
      {"measurement": "inhibition", "setting": "REH [2]", "value": "Active"}
    ]},
    {"smiles": "COCc1cc(CNC(=O)C2C(c3ccc(F)cc3)C2(C)C)n[nH]1", "note": "(configuration not stated)", "values": [
      {"measurement": "inhibition", "setting": "SUP-B15 [1]", "value": "inactive"},
      {"measurement": "inhibition", "setting": "REH [2]", "value": "Active"}
    ]},
    {"smiles": "CC1(C)C(C(=O)N2CC(c3cccnc3)C2)C1c1ccc(F)cc1", "note": "(configuration not stated)", "values": [
      {"measurement": "inhibition", "setting": "SUP-B15 [1]", "value": "inactive"},
      {"measurement": "inhibition", "setting": "REH [2]", "value": "Active"}
    ]},
    {"smiles": "CSCc1nc(CNC(=O)C2C(c3ccc(F)cc3)C2(C)C)no1", "note": "(configuration not stated)", "values": [
      {"measurement": "inhibition", "setting": "SUP-B15 [1]", "value": "inactive"},
      {"measurement": "inhibition", "setting": "REH [2]", "value": "Active"}
    ]},
    {"smiles": "CC1(C)C(C(=O)NCC2CCC(C(=O)O)CC2)C1c1ccc(F)cc1", "note": "(configuration not stated)", "values": [
      {"measurement": "inhibition", "setting": "SUP-B15 [1]", "value": "inactive"},
      {"measurement": "inhibition", "setting": "REH [2]", "value": "Active"}
    ]},
    {"smiles": "Cc1nc[nH]c1CCCCNC(=O)C1C(c2ccc(F)cc2)C1(C)C", "note": "(configuration not stated)", "values": [
      {"measurement": "inhibition", "setting": "SUP-B15 [1]", "value": "inactive"},
      {"measurement": "inhibition", "setting": "REH [2]", "value": "Active"}
    ]},
    {"smiles": "CCc1c(C)nn(CCNC(=O)C2C(c3ccc(F)cc3)C2(C)C)c1C", "note": "(configuration not stated)", "values": [
      {"measurement": "fraction unbound at up to 100 µM", "setting": "Albumin", "value": "> 0.95"},
      {"measurement": "IC50", "setting": "SUP-B15 [3]", "value": 44.7, "unit": "µM"},
      {"measurement": "Activity", "setting": "REH [4]", "value": "Active"},
      {"measurement": "IC50", "setting": "REH [5]", "value": 16.5, "unit": "µM"},
      {"measurement": "Activity", "setting": "REH [6]", "value": "Active"},
      {"measurement": "Activity", "setting": "REH [7]", "value": "Active"},
      {"measurement": "inhibition", "setting": "SUP-B15 [1]", "value": "Active"},
      {"measurement": "inhibition at 50 µM", "setting": "REH [2]", "value": "> 50", "unit": "%"},
      {"measurement": "Activity", "setting": "REH [8]", "value": "Active"}
    ]},
    {"smiles": "CN1CC2(CCC1=O)CCN(C(=O)C1C(c3ccc(F)cc3)C1(C)C)CC2", "note": "(configuration not stated)", "values": [
      {"measurement": "inhibition", "setting": "SUP-B15 [1]", "value": "inactive"},
      {"measurement": "inhibition", "setting": "REH [2]", "value": "Active"}
    ]},
    {"smiles": "CC1(C)C(C(=O)NCCNc2cccnc2)C1c1ccc(F)cc1", "note": "(configuration not stated)", "values": [
      {"measurement": "inhibition", "setting": "SUP-B15 [1]", "value": "inactive"},
      {"measurement": "inhibition", "setting": "REH [2]", "value": "Active"}
    ]},
    {"smiles": "CC1C=NN=C1C(C)NC(=O)C1C(c2ccc(F)cc2)C1(C)C", "note": "(configuration not stated)", "values": [
      {"measurement": "inhibition", "setting": "SUP-B15 [1]", "value": "inactive"},
      {"measurement": "inhibition", "setting": "REH [2]", "value": "Active"}
    ]},
    {"smiles": "Cc1cnc(CNC(=O)C2C(c3ccc(F)cc3)C2(C)C)cn1", "note": "(configuration not stated)", "values": [
      {"measurement": "inhibition", "setting": "SUP-B15 [1]", "value": "inactive"},
      {"measurement": "inhibition", "setting": "REH [2]", "value": "Active"}
    ]},
    {"smiles": "CC1(C)C(C(=O)N2CCC3(CCCO3)CC2)C1c1ccc(F)cc1", "note": "(configuration not stated)", "values": [
      {"measurement": "inhibition", "setting": "SUP-B15 [1]", "value": "inactive"},
      {"measurement": "inhibition", "setting": "REH [2]", "value": "Active"}
    ]},
    {"smiles": "Cc1cc(CNC(=O)C2C(c3ccc(F)cc3)C2(C)C)ccn1", "note": "(configuration not stated)", "values": [
      {"measurement": "inhibition", "setting": "SUP-B15 [1]", "value": "inactive"},
      {"measurement": "inhibition", "setting": "REH [2]", "value": "Active"}
    ]},
    {"smiles": "CC1(C)C(C(=O)NCCCc2cnc(N)s2)C1c1ccc(F)cc1", "note": "(configuration not stated)", "values": [
      {"measurement": "inhibition", "setting": "SUP-B15 [1]", "value": "inactive"},
      {"measurement": "inhibition", "setting": "REH [2]", "value": "Active"}
    ]},
    {"smiles": "CC1(C)C(C(=O)NCCCN2CCOCC2)C1c1ccc(F)cc1", "note": "(configuration not stated)", "values": [
      {"measurement": "inhibition", "setting": "SUP-B15 [1]", "value": "inactive"},
      {"measurement": "inhibition", "setting": "REH [2]", "value": "Active"}
    ]}
  ]
}
